Source: PubChem (Johns Hopkins Ion Channel Center)
Compounds with a hit are over-represented: about 4.1% of the library has one in this group of screens.
MrgX1 antag = antagonists of human MrgX1 receptor | Q96LB2 | MRGX1-HEK293 calcium flux, Fluo-4, BAM8-22 antagonism; stronger effect = lower value | B-score at 10 µM | 310,000 tested, 1.3% active;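 active = calcium-response B-score plate-corrected more than 3 library SD below zero, starting fluorescence within 5 deviations, no agonist response on first addition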;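 note: peak minus trough fluorescence over baseline after final BAM8-22 challenge near maximal dose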
Target sequence (Q96LB2 whole entry, looked up): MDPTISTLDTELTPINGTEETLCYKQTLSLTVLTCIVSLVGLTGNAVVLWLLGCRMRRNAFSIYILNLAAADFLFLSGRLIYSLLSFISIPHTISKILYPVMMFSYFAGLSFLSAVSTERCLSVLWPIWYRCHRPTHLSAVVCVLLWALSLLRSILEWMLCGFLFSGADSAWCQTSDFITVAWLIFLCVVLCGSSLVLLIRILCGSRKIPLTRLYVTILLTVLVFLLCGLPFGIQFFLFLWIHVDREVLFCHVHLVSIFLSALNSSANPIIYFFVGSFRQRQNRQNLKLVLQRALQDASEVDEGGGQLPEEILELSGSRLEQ
MrgX1 PAM = allosterically activates human MrgX1 receptor signaling; Q96LB2; MrgX1-HEK293, Fluo-4 calcium flux, FDSS; stronger effect = higher value; B-score at 10 µM; 310,000 tested, 0.63% active;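 active = plate-corrected calcium response at least 3 library SD above typical, normal starting fluorescence, not activating the receptor alone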;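 note: compound read alongside a low EC10 to EC30 dose of BAM8-22 agonist; peak minus trough fluorescence over baseline measured at the second addition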
RGS4 act = RGS4 potentiation or activation; HEK293 M3R/inducible RGS4, carbachol calcium flux Fluo4; stronger effect = lower value; B-score at 10 µM; 310,000 tested, 0.92% active; AID 463111;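 active = B-score of the integrated calcium signal more than 4 SD below the library mean, with starting fluorescence not abnormally high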;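 note: negative B-score means reduced calcium response which marks RGS4 activation or potentiation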
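Assay system: Inducible-RGS4 HEK293 cells carrying M3 receptor | Schedule: Compound preincubation 20 min at room temperature before agonist | Signal: Kinetic calcium fluorescence imaging with Fluo4-AM dye, 2 µM | Read-out basis: B score from integrated fluorescence ratio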
RGS4 block = human RGS4 inhibition. P49798. HEK293 M3R/RGS4 inducible, Fluo-4 calcium flux; stronger effect = higher value; triggered by carbachol at its EC20. B-score at 10 µM. 310,000 tested, 0.45% active;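 active = B-score, a plate-corrected calcium signal, over three deviations above library mean, with baseline fluorescence within five deviations of library mean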;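 note: RGS4 expression induced by doxycycline in cells with stable M3 receptor; B-score is computed from the integrated fluorescence ratio over baseline after carbachol; higher B-score means a larger calcium signal and so more RGS4 inhibition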
Target sequence (P49798 whole entry, looked up): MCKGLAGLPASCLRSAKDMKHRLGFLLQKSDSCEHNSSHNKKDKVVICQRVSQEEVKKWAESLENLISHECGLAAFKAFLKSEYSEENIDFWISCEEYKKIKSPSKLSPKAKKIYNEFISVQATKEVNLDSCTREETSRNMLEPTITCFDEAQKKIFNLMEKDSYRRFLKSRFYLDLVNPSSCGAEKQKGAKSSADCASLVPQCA
Kir21 block = inhibitors of mouse Kir2.1 inward-rectifier potassium channel. P35561. HEK293-Kir2.1, FluxOR thallium flux fluorescence; stronger effect = lower value. B-score at 10 µM. 310,000 tested, 0.85% active;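 active = fluorescence ratio B-score at or below minus 3 SD of library scores, with starting-brightness B-score within 2 SD, cut at about -4.2 in these data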;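 note: channel flux triggered by added potassium and thallium sulfate stimulus; B-score of peak minus minimum fluorescence over baseline after thallium stimulus; more negative B-score means stronger Kir2.1 block with less thallium influx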
MrgX1 ag = agonists of human MrgX1 receptor; 310,000 tested, 0.44% active; MrgX1-HEK293 cells, Fluo-4 calcium fluorescence, agonist mode; stronger effect = higher value; Q96LB2; AID 588627; B-score at 10 µM;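 active = calcium response B-score plate-corrected fluorescence ratio at least 3 library SD, with starting fluorescence B-score inside 5 SD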
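Assay system: stable human MrgX1 HEK293 cell line. Quantity: 15,000 cells per well. Schedule: cells plated overnight, dye loaded 0.5 h 37 °C, 0.5 h room temperature. Detection: Fluo-4 NW calcium-flux fluorescence, kinetic read. Read-out basis: peak-minus-minimum fluorescence over baseline, converted to B scores. Control set: positive and negative control wells on each plate.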
MrgX1 allo conf = human MrgX1 positive allosteric modulation, re-confirmation; shares compounds with MrgX1 PAM; MrgX1-HEK293, Fluo-4 calcium fluorescence, FDSS; activation (ratio percentage), % at 10 µM; 1,200 tested, 13% active; AID 602413;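 active = ratio at least 3 SD above the weak peptide control, stable starting fluorescence, no direct agonism earlier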;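 note: compound followed by low BAM8-22 agonist challenge near EC20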
HEK293 Ca flux = MrgX1 antagonist counter-screen hit in parental HEK293 cells; 4,000 tested, 2% active; Fluo-4 calcium fluorescence, FDSS; shares compounds with MrgX1 antag; fluorescence ratio F(max-min)/F0 at 10 µM;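 active = duplicate-averaged calcium fluorescence ratio at least three times the standard deviation of buffer wells, a nonspecific response in parental cells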
HEK293 Ca counter = MrgX1 allosteric activator counter-screen hit in parental HEK293 cells; AID 624114; shares compounds with MrgX1 antag; fluorescence ratio F(max-min)/F0 at 10 µM; parental HEK293 calcium flux, Fluo-4 fluorescence ratio; stronger effect = higher value; 4,000 tested, 0.4% active;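 active = calcium fluorescence ratio, averaged over duplicates, at least 3 SD of the buffer-well ratio, meaning a nonspecific response in receptor-free cells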;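 note: untransfected parental HEK293 lacking MrgX1 used as counterscreen for MrgX1 allosteric activators; fluorescence change taken during the second addition on a kinetic imager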
HEK293 Ca cntr2 = MrgX1 activator counter-screen hit in parental HEK293 cells. shares compounds with MrgX1 antag. Fluo-4 calcium fluorescence (FDSS); stronger effect = higher value. fluorescence ratio F(max-min)/F0 at 10 µM. 4,000 tested, 8.7% active;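 active = calcium fluorescence ratio at least three times the spread of buffer wells, meaning a non-specific response in parental cells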
Large screens that a line does not name were inactive (follow-up assays come after a bar, where shown).

CNNC(=S)Nc1cccc(C(F)(F)F)c1	none
O=C1N=c2ccccc2=C1c1sc(NS(=O)(=O)Cc2ccccc2)nc1O	none
COC(=O)C(Cc1ccccc1)N1CCS(=O)(=O)CC1 (centres undefined)	none
CCN1CCN(CC(=O)Nc2ccc(Cl)c(Cl)c2)C(=O)C1=O	MrgX1 PAM 7.7 | MrgX1 allo conf inactive | HEK293 Ca flux inactive | HEK293 Ca counter inactive | HEK293 Ca cntr2 inactive
CCOC(=O)Cc1csc(NC(=S)NC(=O)c2ccc(Cl)cc2)n1	MrgX1 PAM 6.96 | MrgX1 allo conf inactive | HEK293 Ca flux inactive | HEK293 Ca counter inactive | HEK293 Ca cntr2 inactive
NC(=O)COc1ccc(C(=O)/C=C2/C(=O)Nc3ccccc32)cc1	none
CCOc1ccc2nc(N3CCCC(C(=O)NCC4CCCO4)C3)sc2c1 (centres undefined)	MrgX1 PAM 6.6 | MrgX1 allo conf inactive | HEK293 Ca flux inactive | HEK293 Ca counter inactive | HEK293 Ca cntr2 inactive
CC(CCc1ccccc1)NC(=S)NC(=O)c1ccco1 (centres undefined)	MrgX1 PAM 14.2 | MrgX1 allo conf inactive | HEK293 Ca flux inactive | HEK293 Ca counter inactive | HEK293 Ca cntr2 inactive
CS(=O)(=O)c1ccc2nc(NC(=O)c3cccs3)sc2c1	MrgX1 PAM 24 (no result: RGS4 act, RGS4 block, Kir21 block) | MrgX1 allo conf 17% | HEK293 Ca flux inactive | HEK293 Ca counter inactive | HEK293 Ca cntr2 inactive
CC(=O)N1CCSc2ccc(S(=O)(=O)NCCc3ccc(C)cc3)cc21	MrgX1 PAM 6.9 | MrgX1 allo conf inactive | HEK293 Ca flux inactive | HEK293 Ca counter inactive | HEK293 Ca cntr2 inactive
COc1ccc(Br)cc1S(=O)(=O)Nc1cccc(C)n1	MrgX1 PAM 12 | MrgX1 allo conf inactive | HEK293 Ca flux inactive | HEK293 Ca counter inactive | HEK293 Ca cntr2 inactive
Cn1cc(Br)c(C(=O)Nc2sc3c(c2C#N)CCC3)n1	none
C=CCn1c(=O)c(C(=O)Nc2ccccc2S(N)(=O)=O)c(O)c2ccccc21	MrgX1 PAM 8.4 | MrgX1 allo conf inactive | HEK293 Ca flux inactive | HEK293 Ca counter inactive | HEK293 Ca cntr2 inactive
COc1ccccc1CNC(=O)c1oc2ccccc2c1C	MrgX1 PAM 6.7 | MrgX1 allo conf inactive | HEK293 Ca flux inactive | HEK293 Ca counter inactive | HEK293 Ca cntr2 inactive
Cc1cc(C(=O)CCl)c(C)n1Cc1ccco1	MrgX1 PAM 7 | MrgX1 allo conf inactive | HEK293 Ca flux inactive | HEK293 Ca counter inactive | HEK293 Ca cntr2 inactive
Cc1cc(NC2CCCC2)n2nc(C)c(-c3ccccc3)c2n1	MrgX1 PAM 6.8 | MrgX1 allo conf inactive | HEK293 Ca flux inactive | HEK293 Ca counter inactive | HEK293 Ca cntr2 inactive
CSc1cnn(-c2ccccc2)c(=O)c1SC	none
CCC(=O)Nc1nc(-c2ccc3c(c2)CC(C)N3S(C)(=O)=O)cs1 (centres undefined)	none
CCC1(CC)Cc2ccccc2-c2nc(CN(C)C)[nH]c(=O)c21	none
CCC1(C)Cc2ccccc2-c2nc(SC)[nH]c(=O)c21 (centres undefined)	none
O=C(CN1C(=O)C2C3CC(C(Br)C3Br)C2C1=O)N1CCN(Cc2ccccc2)CC1 (centres undefined)	MrgX1 PAM 7.7 | MrgX1 allo conf inactive | HEK293 Ca flux inactive | HEK293 Ca counter inactive | HEK293 Ca cntr2 inactive
C=CCNC(=S)NNC(=O)c1ccc(OCCC)cc1	none
COc1ccc(CNC(=O)CSc2nc3ccc(OC)cc3[nH]2)cc1	none
Cc1ccc(NC(=O)Cc2ccc([N+](=O)[O-])cc2)c(Br)c1	none
O=C(Cc1ccc(Br)cc1)N(Cc1ccccc1)c1ccccn1	MrgX1 PAM 7.3 | MrgX1 allo conf inactive | HEK293 Ca flux inactive | HEK293 Ca counter inactive | HEK293 Ca cntr2 inactive
CNC(=S)N/N=C(\C)c1ccc2c(c1)OCCO2	none
O=C(CCc1ccccc1)NC(=S)Nc1cccc(Br)c1	MrgX1 PAM 9 | MrgX1 allo conf inactive | HEK293 Ca flux inactive | HEK293 Ca counter inactive | HEK293 Ca cntr2 inactive
O=C1CC(c2ccc3c(c2)OCO3)Sc2nc3ccccc3n21 (centres undefined)	MrgX1 PAM 7.5 | MrgX1 allo conf inactive | HEK293 Ca flux inactive | HEK293 Ca counter inactive | HEK293 Ca cntr2 inactive
Cc1ccc(NC(=S)N2CCCN(Cc3ccc(F)cc3)C2)c(C)c1	none
CC(C)c1nc2c(s1)CCc1onc(-c3ccc(Cl)cc3)c1-2	none
NCc1ccccc1	MrgX1 PAM 13 (no result: RGS4 act, RGS4 block, Kir21 block) | MrgX1 allo conf inactive | HEK293 Ca flux inactive | HEK293 Ca counter inactive | HEK293 Ca cntr2 inactive
CCCCN1C(=O)C(NC(C)=O)c2ccccc21 (centres undefined)	none
COc1ccc(C(=O)CCN2CCN(c3ccccc3F)CC2)cc1	MrgX1 PAM 20 | MrgX1 allo conf inactive | HEK293 Ca flux inactive | HEK293 Ca counter inactive | HEK293 Ca cntr2 inactive
Cc1ccc(C)c(NS(=O)(=O)c2csc(C(N)=O)c2)c1	none
CSc1nc(=O)n2cc(C)ccc2n1	none
O=C1CC(c2ccco2)CC(O)=C1C=Nc1cc(Cl)ccc1O (centres undefined)	MrgX1 PAM 10 | MrgX1 allo conf 41% | HEK293 Ca flux inactive | HEK293 Ca counter inactive | HEK293 Ca cntr2 inactive
CC(C)(C)NS(=O)(=O)c1ccc(NC(=O)C(Sc2ccccc2)c2ccccc2)cc1 (centres undefined)	none
CC1(C)Cc2c(C#N)c(N3CCN(C(=O)c4ccccc4)CC3)nc(-c3ccco3)c2CS1	none (no result: RGS4 act, RGS4 block, Kir21 block)
COc1ccccc1CCNC(=O)CSc1ccc(-c2cccs2)nn1	MrgX1 PAM 7.93 | MrgX1 allo conf inactive | HEK293 Ca flux inactive | HEK293 Ca counter inactive | HEK293 Ca cntr2 inactive
CCCc1cc(-c2n[nH]c(=S)n2-c2cccc(C)c2)cs1	MrgX1 PAM 8 | MrgX1 allo conf inactive | HEK293 Ca flux inactive | HEK293 Ca counter inactive | HEK293 Ca cntr2 inactive
Cc1ccccc1Oc1ncnc2sccc12	MrgX1 PAM 8.4 | MrgX1 allo conf 11% | HEK293 Ca flux inactive | HEK293 Ca counter inactive | HEK293 Ca cntr2 inactive
